Measured values from ChEMBL document CHEMBL2203081 (Bioorg Med Chem Lett, 2012).
Active and inactive are the calls of the source. No cut-off for these calls is given here.

Key:
[1] = molecular target: Dual specificity mitogen-activated protein kinase kinase 1 (Homo sapiens) (UniProt Q02750); assay: Inhibition of MKK1 assessed as residual activity at 1 uM
[2] = molecular target: Myotonin-protein kinase (Homo sapiens) (UniProt Q09013); assay: Inhibition of DMPK assessed as residual activity at 10 uM relative to control
Method in brief: (§1)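 Competition kinase-binding assay (KINOMEscan) across a non-redundant panel of 329 kinases beyond the radiometric panel; residual binding expressed relative to control.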

[3] = molecular target: Dual serine/threonine and tyrosine protein kinase (Homo sapiens) (UniProt Q6XUX3); assay: Inhibition of RIPK5 assessed as residual activity at 10 uM relative to control
[4] = molecular target: Leucine-rich repeat serine/threonine-protein kinase 2 (Mus musculus) (UniProt Q5S006); assay: Inhibition of LRRK2 in Swiss mouse 3T3 cells assessed as inhibition of Ser935 autophosphorylation after 90 mins by immunoblot method; assay type: cell-based; conditions: NIH3T3
[5] = molecular target: T1, Serine/threonine-protein kinase D1 (Homo sapiens) (UniProt Q15139); assay: Inhibition of PKD1 assessed as residual activity at 1 uM
T1 sequence (whole entry): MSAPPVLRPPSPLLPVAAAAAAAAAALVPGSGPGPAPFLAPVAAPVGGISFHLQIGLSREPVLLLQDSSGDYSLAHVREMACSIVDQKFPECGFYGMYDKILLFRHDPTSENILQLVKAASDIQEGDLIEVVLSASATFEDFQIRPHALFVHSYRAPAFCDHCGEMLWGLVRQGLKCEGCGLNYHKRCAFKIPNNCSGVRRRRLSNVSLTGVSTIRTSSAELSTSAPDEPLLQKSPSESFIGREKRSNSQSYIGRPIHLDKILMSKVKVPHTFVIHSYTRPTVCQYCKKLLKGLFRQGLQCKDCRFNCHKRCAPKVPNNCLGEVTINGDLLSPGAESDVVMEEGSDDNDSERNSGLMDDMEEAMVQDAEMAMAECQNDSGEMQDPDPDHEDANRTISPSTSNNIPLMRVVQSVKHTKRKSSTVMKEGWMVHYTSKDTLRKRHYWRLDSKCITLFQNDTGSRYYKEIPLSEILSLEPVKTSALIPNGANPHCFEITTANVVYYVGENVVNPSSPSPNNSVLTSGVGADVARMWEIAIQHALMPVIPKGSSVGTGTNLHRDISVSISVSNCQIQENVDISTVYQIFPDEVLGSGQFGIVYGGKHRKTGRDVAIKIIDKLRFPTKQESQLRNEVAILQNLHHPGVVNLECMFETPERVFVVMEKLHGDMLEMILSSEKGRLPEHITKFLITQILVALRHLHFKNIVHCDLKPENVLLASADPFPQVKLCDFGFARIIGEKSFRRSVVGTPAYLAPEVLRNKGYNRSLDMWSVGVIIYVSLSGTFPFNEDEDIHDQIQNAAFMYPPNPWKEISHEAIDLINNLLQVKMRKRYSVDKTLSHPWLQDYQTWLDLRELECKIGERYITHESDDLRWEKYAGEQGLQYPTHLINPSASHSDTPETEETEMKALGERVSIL

[6] = molecular target: MAP kinase-activated protein kinase 2 (Homo sapiens) (UniProt P49137); assay: Inhibition of MAPKAPK2 assessed as residual activity at 10 uM relative to control
[7] = molecular target: Tyrosine-protein kinase CSK (Homo sapiens) (UniProt P41240); assay: Inhibition of CSK assessed as residual activity at 10 uM
Method in brief: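 Standard radioactivity-based enzymatic kinase assays on a 131-kinase panel run by the Dundee profiling service; residual kinase activity recorded.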

[8] = molecular target: Cyclin-dependent kinase 9 (Homo sapiens) (UniProt P50750); assay: Inhibition of CDK9 assessed as residual activity at 10 uM relative to control
[9] = molecular target: Mitogen-activated protein kinase kinase kinase 4 (Homo sapiens) (UniProt Q9Y6R4); assay: Inhibition of MAP3K4 assessed as residual activity at 10 uM relative to control
[10] = molecular target: Calcium/calmodulin-dependent protein kinase kinase 2 (Homo sapiens) (UniProt Q96RR4); assay: Inhibition of CAMKKb assessed as residual activity at 1 uM
[11] = test system: Epidermal growth factor receptor (Homo sapiens), P00533 [L861Q]; assay: Inhibition of EGFR L861Q mutant assessed as residual activity at 10 uM relative to control; assay type: protein assay; method in brief: as §1
[12] = molecular target: Tyrosine-protein kinase Lck (Homo sapiens) (UniProt P06239); assay: Inhibition of Lck assessed as residual activity at 1 uM
[13] = molecular target: Insulin receptor (Homo sapiens) (UniProt P06213); assay: Inhibition of INSR assessed as residual activity at 10 uM relative to control
[14] = test system: Mus musculus; assay: Inhibition of LRRK2 in mouse assessed as inhibition of Ser935 autophosphorylation in kidney at 100 mg/kg, ip by immunoblot method; assay type: functional, organism-based; set-up: dose 100 mg/kg
[15] = molecular target: Serine/threonine-protein kinase SBK1 (Homo sapiens) (UniProt Q52WX2); assay: Inhibition of SBK1 assessed as residual activity at 10 uM relative to control
[16] = molecular target: T2, Mitogen-activated protein kinase kinase kinase 7 (Homo sapiens) (UniProt O43318); assay: Inhibition of TAK1 assessed as residual activity at 1 uM
T2 sequence (whole entry): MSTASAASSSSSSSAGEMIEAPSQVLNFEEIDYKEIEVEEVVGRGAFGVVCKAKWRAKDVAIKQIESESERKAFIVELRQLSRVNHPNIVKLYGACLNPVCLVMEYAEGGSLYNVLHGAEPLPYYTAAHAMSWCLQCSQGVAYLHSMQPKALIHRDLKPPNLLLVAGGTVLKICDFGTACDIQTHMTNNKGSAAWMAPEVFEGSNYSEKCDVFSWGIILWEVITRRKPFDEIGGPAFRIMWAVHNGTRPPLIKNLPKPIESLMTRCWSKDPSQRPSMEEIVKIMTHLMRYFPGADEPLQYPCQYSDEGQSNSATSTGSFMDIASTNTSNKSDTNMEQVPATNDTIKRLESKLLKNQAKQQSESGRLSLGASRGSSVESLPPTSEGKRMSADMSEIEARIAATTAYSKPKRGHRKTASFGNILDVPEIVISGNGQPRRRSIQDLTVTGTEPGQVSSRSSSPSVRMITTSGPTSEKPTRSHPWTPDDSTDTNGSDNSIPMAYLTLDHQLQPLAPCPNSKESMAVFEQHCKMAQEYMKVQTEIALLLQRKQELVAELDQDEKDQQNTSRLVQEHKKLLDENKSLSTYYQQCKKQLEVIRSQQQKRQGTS

[17] = molecular target: Cyclin-dependent kinase 18 (Homo sapiens) (UniProt Q07002); assay: Inhibition of PCTK3 assessed as residual activity at 10 uM relative to control
[18] = molecular target: Mitogen-activated protein kinase 1 (Homo sapiens) (UniProt P28482); assay: Inhibition of ERK2 assessed as residual activity at 1 uM
Method in brief: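 Radioactivity-based enzymatic activity assay of the named kinase, run as part of a 131-kinase specificity panel at the National Centre for Protein Kinase Profiling (Dundee). Residual activity was read at the stated single inhibitor concentration.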

[19] = molecular target: MAP kinase-interacting serine/threonine-protein kinase 2 (Homo sapiens) (UniProt Q9HBH9); assay: Inhibition of MKNK2 assessed as residual activity at 10 uM relative to control
MAP kinase-interacting serine/threonine-protein kinase 2 (Homo sapiens), sequence (Q9HBH9 whole entry, looked up): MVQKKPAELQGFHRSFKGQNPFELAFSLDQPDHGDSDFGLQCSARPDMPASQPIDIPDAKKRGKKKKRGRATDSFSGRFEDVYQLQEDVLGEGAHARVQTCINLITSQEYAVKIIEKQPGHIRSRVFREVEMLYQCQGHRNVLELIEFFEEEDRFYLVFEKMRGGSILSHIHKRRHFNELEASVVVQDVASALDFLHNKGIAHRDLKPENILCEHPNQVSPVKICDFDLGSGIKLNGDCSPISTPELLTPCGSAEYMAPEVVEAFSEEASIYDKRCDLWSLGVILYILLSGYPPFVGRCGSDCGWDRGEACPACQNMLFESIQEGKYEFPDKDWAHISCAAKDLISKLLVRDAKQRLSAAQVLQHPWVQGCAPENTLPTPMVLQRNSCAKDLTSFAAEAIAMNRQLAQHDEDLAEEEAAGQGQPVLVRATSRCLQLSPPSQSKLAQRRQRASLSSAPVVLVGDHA

Cyclin-dependent kinase 9 (Homo sapiens), sequence (P50750 whole entry): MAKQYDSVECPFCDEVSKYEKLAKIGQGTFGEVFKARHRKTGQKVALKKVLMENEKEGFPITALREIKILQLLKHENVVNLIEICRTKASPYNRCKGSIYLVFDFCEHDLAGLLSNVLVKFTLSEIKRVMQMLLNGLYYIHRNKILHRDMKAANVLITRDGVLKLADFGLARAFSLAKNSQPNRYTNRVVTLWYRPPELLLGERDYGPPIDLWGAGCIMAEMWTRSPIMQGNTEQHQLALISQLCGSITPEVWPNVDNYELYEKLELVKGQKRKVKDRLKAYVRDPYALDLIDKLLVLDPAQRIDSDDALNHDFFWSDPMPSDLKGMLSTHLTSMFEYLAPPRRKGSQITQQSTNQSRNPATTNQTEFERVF
Tyrosine-protein kinase Lck (Homo sapiens), sequence (P06239 2-509 limits assumed): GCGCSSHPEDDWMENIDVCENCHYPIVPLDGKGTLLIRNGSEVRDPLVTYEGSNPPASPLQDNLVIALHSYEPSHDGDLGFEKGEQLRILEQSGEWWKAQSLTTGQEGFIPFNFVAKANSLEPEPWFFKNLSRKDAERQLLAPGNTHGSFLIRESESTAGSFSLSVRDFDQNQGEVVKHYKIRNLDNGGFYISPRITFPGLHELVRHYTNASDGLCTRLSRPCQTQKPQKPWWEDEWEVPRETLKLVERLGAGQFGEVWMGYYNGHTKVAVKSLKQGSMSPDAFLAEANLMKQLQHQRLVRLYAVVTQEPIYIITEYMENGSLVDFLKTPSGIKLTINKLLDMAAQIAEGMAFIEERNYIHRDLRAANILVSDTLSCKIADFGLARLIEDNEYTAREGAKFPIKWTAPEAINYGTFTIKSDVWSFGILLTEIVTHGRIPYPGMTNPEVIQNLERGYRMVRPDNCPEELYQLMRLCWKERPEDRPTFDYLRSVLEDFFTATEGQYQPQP
Leucine-rich repeat serine/threonine-protein kinase 2 (Mus musculus), sequence (Q5S006 whole entry): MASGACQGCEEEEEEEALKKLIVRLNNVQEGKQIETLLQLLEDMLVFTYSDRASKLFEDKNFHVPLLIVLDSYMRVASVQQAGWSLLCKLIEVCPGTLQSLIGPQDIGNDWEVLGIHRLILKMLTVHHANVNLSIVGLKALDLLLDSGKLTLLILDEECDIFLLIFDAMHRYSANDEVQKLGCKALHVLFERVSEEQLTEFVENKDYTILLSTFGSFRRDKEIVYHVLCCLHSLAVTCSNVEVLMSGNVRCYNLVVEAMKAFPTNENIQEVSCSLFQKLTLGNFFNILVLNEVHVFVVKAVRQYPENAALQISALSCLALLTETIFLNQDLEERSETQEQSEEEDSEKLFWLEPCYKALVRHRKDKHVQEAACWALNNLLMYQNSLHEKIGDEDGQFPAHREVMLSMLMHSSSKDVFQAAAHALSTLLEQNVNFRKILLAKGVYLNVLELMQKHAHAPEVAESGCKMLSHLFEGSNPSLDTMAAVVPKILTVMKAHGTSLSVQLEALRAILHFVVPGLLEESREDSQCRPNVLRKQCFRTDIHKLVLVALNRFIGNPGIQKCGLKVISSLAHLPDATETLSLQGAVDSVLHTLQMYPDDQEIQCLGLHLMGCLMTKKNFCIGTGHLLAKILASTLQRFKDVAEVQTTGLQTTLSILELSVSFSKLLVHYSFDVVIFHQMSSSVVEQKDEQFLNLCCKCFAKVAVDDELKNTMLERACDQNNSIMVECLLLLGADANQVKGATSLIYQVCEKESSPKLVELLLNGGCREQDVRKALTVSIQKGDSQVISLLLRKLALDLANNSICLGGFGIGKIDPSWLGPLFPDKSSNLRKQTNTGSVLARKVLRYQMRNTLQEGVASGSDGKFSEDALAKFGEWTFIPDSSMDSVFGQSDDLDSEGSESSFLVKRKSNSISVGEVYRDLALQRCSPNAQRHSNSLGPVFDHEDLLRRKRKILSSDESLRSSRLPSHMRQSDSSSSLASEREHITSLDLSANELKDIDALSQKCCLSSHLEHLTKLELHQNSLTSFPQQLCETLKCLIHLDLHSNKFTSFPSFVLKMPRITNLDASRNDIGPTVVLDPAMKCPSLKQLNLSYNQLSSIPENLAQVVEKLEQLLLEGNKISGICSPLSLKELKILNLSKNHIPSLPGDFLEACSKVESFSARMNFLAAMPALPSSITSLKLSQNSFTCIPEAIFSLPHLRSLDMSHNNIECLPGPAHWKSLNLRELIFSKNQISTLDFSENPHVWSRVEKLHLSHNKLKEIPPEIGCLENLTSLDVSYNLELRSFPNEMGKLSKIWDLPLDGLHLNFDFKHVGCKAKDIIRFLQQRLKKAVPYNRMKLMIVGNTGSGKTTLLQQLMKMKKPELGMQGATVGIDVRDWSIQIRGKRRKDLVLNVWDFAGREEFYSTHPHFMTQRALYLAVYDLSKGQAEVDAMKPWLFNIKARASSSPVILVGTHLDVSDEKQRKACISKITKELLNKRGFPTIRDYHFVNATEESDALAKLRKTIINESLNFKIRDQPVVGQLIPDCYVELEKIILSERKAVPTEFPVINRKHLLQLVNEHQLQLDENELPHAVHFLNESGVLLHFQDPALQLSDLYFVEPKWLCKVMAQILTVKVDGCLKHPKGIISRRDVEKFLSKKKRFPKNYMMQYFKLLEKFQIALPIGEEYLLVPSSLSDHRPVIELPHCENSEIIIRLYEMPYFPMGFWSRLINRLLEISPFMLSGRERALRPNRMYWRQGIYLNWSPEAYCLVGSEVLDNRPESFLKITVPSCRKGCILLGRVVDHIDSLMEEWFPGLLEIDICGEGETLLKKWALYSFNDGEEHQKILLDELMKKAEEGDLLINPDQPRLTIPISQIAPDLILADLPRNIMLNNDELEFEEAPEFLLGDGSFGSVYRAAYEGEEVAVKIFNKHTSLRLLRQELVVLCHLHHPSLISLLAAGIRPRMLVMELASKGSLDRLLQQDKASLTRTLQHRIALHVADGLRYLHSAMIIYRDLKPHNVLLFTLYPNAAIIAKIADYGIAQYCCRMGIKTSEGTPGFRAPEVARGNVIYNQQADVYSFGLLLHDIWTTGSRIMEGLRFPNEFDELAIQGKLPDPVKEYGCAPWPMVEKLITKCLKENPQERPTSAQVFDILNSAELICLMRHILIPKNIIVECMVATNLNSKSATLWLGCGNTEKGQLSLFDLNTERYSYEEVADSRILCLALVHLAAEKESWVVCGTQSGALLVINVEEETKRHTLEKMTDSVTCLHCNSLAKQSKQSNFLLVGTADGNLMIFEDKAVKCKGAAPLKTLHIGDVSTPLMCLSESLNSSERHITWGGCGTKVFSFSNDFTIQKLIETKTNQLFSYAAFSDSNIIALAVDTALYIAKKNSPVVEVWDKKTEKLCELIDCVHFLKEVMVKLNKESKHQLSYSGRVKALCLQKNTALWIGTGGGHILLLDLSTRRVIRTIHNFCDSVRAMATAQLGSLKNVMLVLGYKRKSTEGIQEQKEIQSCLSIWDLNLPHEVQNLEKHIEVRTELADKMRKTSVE
Dual specificity mitogen-activated protein kinase kinase 1 (Homo sapiens), sequence (Q02750 whole entry): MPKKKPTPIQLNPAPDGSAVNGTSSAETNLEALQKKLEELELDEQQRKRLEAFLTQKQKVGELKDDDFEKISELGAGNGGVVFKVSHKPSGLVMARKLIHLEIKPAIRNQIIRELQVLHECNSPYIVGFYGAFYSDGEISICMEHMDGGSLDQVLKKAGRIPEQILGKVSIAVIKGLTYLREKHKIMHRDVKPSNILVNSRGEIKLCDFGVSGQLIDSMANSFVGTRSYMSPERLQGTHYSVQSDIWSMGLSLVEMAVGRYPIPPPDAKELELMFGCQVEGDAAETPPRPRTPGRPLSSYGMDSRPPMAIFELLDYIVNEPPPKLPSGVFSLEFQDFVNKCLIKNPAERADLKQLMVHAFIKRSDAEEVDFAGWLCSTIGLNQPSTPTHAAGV
Tyrosine-protein kinase CSK (Homo sapiens), sequence (P41240 2-450 limits assumed): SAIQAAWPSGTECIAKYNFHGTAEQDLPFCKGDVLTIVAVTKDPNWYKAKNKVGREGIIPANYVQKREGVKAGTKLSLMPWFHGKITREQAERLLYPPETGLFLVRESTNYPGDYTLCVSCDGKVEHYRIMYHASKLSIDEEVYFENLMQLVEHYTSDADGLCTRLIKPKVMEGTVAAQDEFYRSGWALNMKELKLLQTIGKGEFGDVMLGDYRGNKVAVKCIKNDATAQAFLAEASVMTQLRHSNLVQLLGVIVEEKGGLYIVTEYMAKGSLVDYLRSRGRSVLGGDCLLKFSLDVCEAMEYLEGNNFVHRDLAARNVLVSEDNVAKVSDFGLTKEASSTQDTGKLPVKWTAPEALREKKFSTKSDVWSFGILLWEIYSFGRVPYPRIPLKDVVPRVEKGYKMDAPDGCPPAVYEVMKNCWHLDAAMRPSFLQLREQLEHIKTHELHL
Mitogen-activated protein kinase 1 (Homo sapiens), sequence (P28482 whole entry): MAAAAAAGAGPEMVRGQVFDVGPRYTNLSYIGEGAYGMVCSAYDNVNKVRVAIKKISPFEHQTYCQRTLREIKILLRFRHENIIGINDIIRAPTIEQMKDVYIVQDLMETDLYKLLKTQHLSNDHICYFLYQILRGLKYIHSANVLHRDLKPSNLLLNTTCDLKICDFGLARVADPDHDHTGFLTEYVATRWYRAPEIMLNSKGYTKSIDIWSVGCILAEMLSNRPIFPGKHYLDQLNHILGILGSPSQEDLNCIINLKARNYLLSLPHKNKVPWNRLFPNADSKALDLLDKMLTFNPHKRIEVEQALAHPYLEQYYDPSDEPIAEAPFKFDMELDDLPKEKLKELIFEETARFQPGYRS

## O=C(Nc1cccnc1)c1cc(-c2ccnc(F)c2)ccc1OCc1ccccc1
[1]
  Activity: 77%
[2]
  Activity: 58%
[3]
  Activity: 69%
[4]
  inhibition: Dose-dependent effect
[5]
  Activity: 80%
[6]
  Activity: 74%
[7]
  Activity: 114%
[8]
  Activity: 57%
[9]
  Activity: 80%
[10]
  Activity: 71%
[11]
  Activity: 65%
[12]
  Activity: 113%
[13]
  Activity: 44%
[14]
  inhibition: Active
[15]
  Activity: 46%
[16]
  Activity: 108%
[17]
  Activity: 58%
[18]
  Activity: 104%
[19]
  Activity: 52%
